Assay results reported in the RNAGym collection of RNA variant scans (doi:10.1126/science.aae0568).
This sample holds only a part of the variants without activity.

B1: tRNA (parent)
chain: GUUCCGUUGGCGUAAUGGUAACGCGUCUCCCUCCUAAGGAGAAGACUGCGGGUUCGAGUCCCGUACGGAACG

Variants of: B1
Assay: yeast fitness relative to wild type (ratio to wild type); higher = fitter; tRNA-Arg(CCU), competitive growth, 37 C, YPD
Method in brief: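 Start and end populations of a pooled competition were compared by 100-nucleotide paired-end sequencing of gene amplicons. The Saccharomyces cerevisiae strains carried tRNA-Arg(CCU) gene variants at the native genomic locus, synthesised with a 3% per-site mutation rate at 69 sites, and competed in YPD at 37°C for 24 hours in six parallel replicates. Darwinian fitness relative to wild type was based on the change in genotype frequencies. Genotypes required ≥ 100 starting reads, and estimates < 0.5 were set to 0.5.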

Variant	yeast fitness
A37C C60G C66G A70G	≤ 0.5
A37C C62G A69C	≤ 0.5
A37C C62U	0.913
A37C C62U A70U	≤ 0.5
A37C C62U C66G	≤ 0.5
A37C C66G	0.586
A37C C66U	0.75
A37C G38A	0.636
A37C G38A C55A A65C	≤ 0.5
A37C G38A G63A	0.549
A37C G38C C55U	≤ 0.5
A37C G38C U54C C61U	0.678
A37C G39C A65U	≤ 0.5
A37C G39C C49U	≤ 0.5
A37C G39C C55U C61A	0.532
A37C G39C G50C	≤ 0.5
A37C G41A	1.01
A37C G41A A70C	≤ 0.5
A37C G41A C49U C60G	≤ 0.5
A37C G41C A45G	≤ 0.5
A37C G44A	0.776
A37C G44C G52C U59C C66U	0.574
A37C G51A G67A	0.584
A37C G52C	0.537

Variant	yeast fitness
A37C G52C C60G C61A C66U	≤ 0.5
A37C G56A	0.829
A37C G56A A69U	0.647
A37C G58A	0.844
A37C G63A	0.612
A37C G63C	0.663
A37C G67A	0.696
A37C G67C	0.846
A37C G68A	0.729
A37C G68U	0.761
A37C U47C	0.81
A37C U47G C62G G68A	0.549
A37C U53A	0.632
A37C U54C	0.799
A37C U59G	0.712
A37C U64G	0.684
A37G	0.734
A37G A40C C61G A69U	≤ 0.5
A37G A40G A43G G52C U59G	≤ 0.5
A37G A40G A45U	0.566
A37G A40U C49A A57U	≤ 0.5
A37G A40U C55A	0.829
A37G A40U G58C	0.729
A37G A42C A65C A69C	0.616

Variant	yeast fitness
A37G A42C C55G G68C	≤ 0.5
A37G A42G	0.838
A37G A42G A70U	0.539
A37G A42U G48C C49U	0.599
A37G A43C	0.89
A37G A43G A69U	0.802
A37G A43G C55A G56A	0.6
A37G A43U	0.631
A37G A45C	0.78
A37G A45C C46A	0.579
A37G A45C C61G	≤ 0.5
A37G A45C C61G A70U	≤ 0.5
A37G A45C C61U	0.579
A37G A45G G48A	0.557
A37G A45U	0.684
A37G A45U C60U A70G	≤ 0.5
A37G A45U U59A	≤ 0.5
A37G A57C	0.545
A37G A65C	0.942
A37G A69U	0.856
A37G A70G	0.832
A37G C46U	0.722
A37G C46U C55U	≤ 0.5
A37G C49A	0.546

Variant	yeast fitness
A37G C49G	0.788
A37G C49G A57C	0.798
A37G C55A	≤ 0.5
A37G C55A G58C G68C	≤ 0.5
A37G C55G C66G	≤ 0.5
A37G C55U G56A C66G	≤ 0.5
A37G C60A	0.661
A37G C60G	≤ 0.5
A37G C60G G68A	≤ 0.5
A37G C60U	0.631
A37G C61A C66U	≤ 0.5
A37G C61A G63C	≤ 0.5
A37G C62G	0.676
A37G C66G	0.692
A37G C66U	0.828
A37G G38A	0.725
A37G G38A C55U U59G	≤ 0.5
A37G G39A A40G G41A A43G	≤ 0.5
A37G G39A A69U	0.589
A37G G39A C62A A69C	≤ 0.5
A37G G41A	0.805
A37G G41C A43U	≤ 0.5
A37G G41C A43U C66U A69C	≤ 0.5
A37G G44C A57U G63C	≤ 0.5

Variant	yeast fitness
A37G G44C A57U G67U A69C	≤ 0.5
A37G G48A G50A U59G	0.66
A37G G50C	0.693
A37G G50C U54A C61A	≤ 0.5
A37G G51A	0.704
A37G G51C C62G	0.55
A37G G51C C62G C66U	≤ 0.5
A37G G52A	0.583
A37G G52C	≤ 0.5
A37G G56A	0.825
A37G G56A C62A A70G	≤ 0.5
A37G G56A G63A	≤ 0.5
A37G G63A	0.62
A37G G63C	0.66
A37G G63C G68C	≤ 0.5
A37G G68A	0.88
A37G G68A A69G	≤ 0.5
A37G G68C	0.665
A37G U53A	≤ 0.5
A37G U53C C62G	0.594
A37G U53C G58A G68A	≤ 0.5
A37G U59C	0.741
A37G U64A	0.61
A37U	0.722

Variant	yeast fitness
A37U A40C A42G	≤ 0.5
A37U A40C G58A	0.591
A37U A40U G56C A69U	≤ 0.5
A37U A40U G67C	0.563
A37U A40U U64C G67A	≤ 0.5
A37U A42C C55U A69U	≤ 0.5
A37U A42G A45U	0.592
A37U A42G A45U C66U	≤ 0.5
A37U A42G A69C	≤ 0.5
A37U A42G A69U	≤ 0.5
A37U A42U C66A A69C	0.572
A37U A42U G52C	0.575
A37U A43C U47C C60G	≤ 0.5
A37U A43C U53A U54C	≤ 0.5
A37U A43G G63A G67C A70G	0.802
A37U A43U A57U C66A	≤ 0.5
A37U A43U G48C	0.514
A37U A45C	0.64
A37U A45C G52C	≤ 0.5
A37U A45G	0.777
A37U A45U U47C	≤ 0.5
A37U A57C A69U A70C	0.775
A37U A57C G58A A69U A70C	0.542
A37U A65U	0.665

Variant	yeast fitness
A37U A65U C66G	≤ 0.5
A37U A69C	0.796
A37U A69U	0.723
A37U A70C	0.917
A37U A70G	0.72
A37U C46G C55A U59C C61A C62U	0.524
A37U C46G U54C C61A	0.543
A37U C46U	0.821
A37U C49A	0.712
A37U C49A C62U	0.579
A37U C49A G52A C55U G56A	0.529
A37U C49G	0.652
A37U C49U C61U	0.527
A37U C49U U64A	≤ 0.5
A37U C55A	≤ 0.5
A37U C55A C60U	≤ 0.5
A37U C55G	0.609
A37U C55U	0.594
A37U C55U C61G A65U A70U	≤ 0.5
A37U C60G	0.516
A37U C60U	0.519
A37U C61A	≤ 0.5
A37U C61U A70G	0.572
